ANO1 activ: TMEM16A chloride channel activators or potentiators, primary screen, cell-based, HTS; HEK293 TMEM16A/YFP-H148Q/I152L, iodide quench fluorescence; hits give low values; B-score at 10 µM; hit rate 0.3% among 340,000;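 active = fluorescence-ratio B-score plate-corrected deviation score at least 3 library SD below zero, with starting fluorescence score within 5 deviations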;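 also: channel opened by trigger with iodide after compound preincubation; score built on the fluorescence ratio of max minus min over baseline; more negative score means more quench and so TMEM16A activation or potentiation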
TAAR1 ag: human TAAR1 agonists, primary screen, Fluo-8 calcium fluorescence, CHO RD-HGA16 cells. AID 624467, 2012. hit rate 0.99% among 360,000. vehicle wells 0%, saturating PEA agonist 100%. activation, % at 3 µM;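 active = activation above the mean activation of all test compounds in the run plus 3 SD, cut at about 38% in these data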
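Test system: RD-HGA16 (CHO) cells co-expressing Gα16 and hTAAR1; dosing: one-point dosing at 3 µM (nominal); timing: 17-24 h seeding, 75 min 37 °C dye, 30 min RT; signal: kinetic Fluo-8 calcium fluorescence; read-out basis: % activation relative to PEA EC100 response; controls: DMSO and PEA EC100; replicates: n 1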
CRFR2-BP antag: antagonists of CRF-BP/CRF-R2 complex, primary screen, cell-based, HEK293, calcium dye fluorescence, uHTS. CRF-induced calcium fluorescence. inhibition, % at 11.8 µM. hit rate 0.59% among 350,000. AID 588475, 2011;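 active = inhibition of the ligand-induced calcium signal above about 50% at the single tested concentration, limit read from the data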
ANO1 block: TMEM16A chloride channel inhibitors, primary screen, cell-based, HTS | normalized B-score (activity score, 25-100; higher = stronger inhibition) at 10 µM | hit rate 1.2% among 310,000 | HEK293 TMEM16A/YFP iodide influx fluorescence, ionomycin | AID 588511, 2011;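 active = ratio plate-corrected score three or more library SD toward inhibition, starting fluorescence score within five deviations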;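 also: score derived from kinetic fluorescence span divided by baseline fluorescence per well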
CRFBP-R2 agonist: agonists of CRF-BP/CRF-R2 complex, primary screen, cell-based, HEK293, calcium dye fluorescence, uHTS | CRF-binding protein / CRF receptor 2 complex (human) | calcium dye fluorescence (FLIPR); percent of saturating CRF peptide response | activation, % at 13.2 µM | hit rate 0.46% among 350,000 | AID 588473, 2011;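 active = activation of at least 50%, plus an integration ratio under a set limit after plate pattern correction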;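 also: plate controls were neutral control wells without compound for no effect and CRF at EC100 for full effect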
TAAR1 antag: human TAAR1 antagonists, primary screen, Fluo-8 calcium fluorescence, CHO RD-HGA16 cells; Trace amine-associated receptor 1 (Homo sapiens), Q96RJ0; antagonist; inhibition, % at 3 µM; hit rate 1.5% among 360,000; AID 624466, 2012;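 active = inhibition above a per-plate cutoff, the mean inhibition of test compounds on that plate plus 3 SD, cut at about 49% in these data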;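 also: 0% = DMSO plus EC80 beta-PEA response and 100% = DMSO alone without agonist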
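Test system: RD-HGA16 CHO cells with stable hTAAR1 and Gα16 / Probe or stimulus: EC80 β-phenethylamine stimulus / Times: seeding 17-24 h prior, 75-min 37 °C, 30-min RT dye loading / Detection: Fluo-8 calcium-sensitive fluorescence / Read-out basis: % inhibition scaled between DMSO and EC80 PEA controls / Repeats: singlicate, one well per test compound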
TAAR1 nonsel count: nonselective antagonists in TAAR1 counter-screen cells, counter-screen for hTAAR1 antagonist project, cell-based, fluorescence, calcium | shares compounds with TAAR1 antag | counterscreen cell line, antagonist mode | inhibition, % at 3 µM | hit rate 77% among 2,400 | AID 651780, 2012; in the data active = inhibition above about 22%;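 also: CHO-Ga16 host cells stimulated with ATP at an EC80 level; 0% = agonist EC80 plus vehicle and 100% = vehicle without agonist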
TAAR1 antag conf: human TAAR1 antagonists, retest of hits, confirmation, cell-based, fluorescence. shares compounds with TAAR1 antag. TAAR1-expressing cells, fluorescence antagonist read-out. inhibition, % at 3 µM. hit rate 40% among 2,400. AID 651785, 2012; in the data active = inhibition above about 49%;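 also: CHO-Ga16 host cells challenged with agonist PEA near its EC80; 0% = agonist at EC80 plus vehicle and 100% = vehicle with no agonist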
Ga16 ag counter: calcium activation in Ga16-expressing cells, counter-screen for TAAR1 antagonist project, cell-based, fluorescence; shares compounds with TAAR1 antag; agonist counterscreen; activation, % at 3 µM; hit rate 18% among 2,400; in the data active = activation above about 12%;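 also: 0% = vehicle wells and 100% = saturating stimulus response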
TAAR1 ag counter: TAAR1 activation by candidate antagonists – cell-based, fluorescence, counter-screen for TAAR1 antagonist project; hTAAR1 cell line, agonist mode; hit rate 2% among 2,400; activation, % at 3 µM; shares compounds with TAAR1 antag; in the data active = activation above about 37%;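 also: CHO cells stably expressing TAAR1 with calcium dye readout; 0% = DMSO vehicle and 100% = full agonist response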
* hit, by the source's call; i = inactive; . = no result shown. This is a sample that favours compounds with a hit; in the whole collection about 3.9% have one here.

SMILES	ANO1 activ	TAAR1 ag	CRFR2-BP antag	ANO1 block	CRFBP-R2 agonist	TAAR1 antag	TAAR1 nonsel count	TAAR1 antag conf	Ga16 ag counter	TAAR1 ag counter
COc1ccc(NC(=O)CNC(=O)Cc2cccc3ccccc23)c(OC)c1	i	4	6	i	-2	16	.	.	.	.
O=C(Nc1ccc2c(c1)CCCN2C(=O)c1cccs1)c1c(F)cccc1Cl	i	1	15	i	0	59*	22*	43	8	13
COc1ccc(N2CCN(C(=O)COC(=O)c3oc4ccc(OC)cc4c3C)CC2)cc1	i	14	5	i	-1	69*	42*	57*	11	9
CCCCc1c(-c2ccccc2F)ncn1CCc1ccccc1OC	.	20	.	.	.	60*	38*	72*	18*	63*
CCOC(=O)c1nnsc1N	i	0	18	i	-2	-11	.	.	.	.
COc1ccc(-c2cc(-c3nnc(COC(=O)C4CC4C)o3)c3ccccc3n2)cc1OC (stereo unspecified)	i	11	4	i	1	65*	21	41	5	1
Cc1cc(=O)[nH]c2ccc(Cl)cc12	i	9	16	i	1	12	.	.	.	.
CCN(CC)C(=O)c1cccc(-c2csc(C(C)(O)c3cccc(OC)c3)n2)c1 (stereo unspecified)	.	13	.	.	.	78*	46*	59*	15*	15
CCCCN(Cc1cc2ccccc2[nH]c1=O)S(=O)(=O)c1ccc(C)cc1	i	0	-37	i	2	63*	14	38	6	12
O=C(NC(=S)NNC(=O)c1ccccc1O)c1cccs1	i	27	-16	i	8	-3	.	.	.	.
Cc1ccc(-c2nn(-c3ccccc3)cc2CO)cc1	i	0	-8	i	0	-6	.	.	.	.
COc1cc(-c2nc3ccc(C)cn3c2NCc2ccccc2)ccc1SC1CCCCC1	i	6	2	i	-1	54*	25*	30	2	0
Cc1cc(N2CCN(C(c3ccccc3)c3ccccc3)CC2)n2ncnc2n1	i	21	-28	i	-7	35	.	.	.	.

Screening data from PubChem.
